In ChEMBL document CHEMBL3352597, “Heck products of parthenolide and melampomagnolide-B as anticancer modulators that modify cell cycle progression” (Eur J Med Chem, 2014):
Active and inactive are the calls of the source. No cut-off for these calls is given here.

Legend:
Oocyte = test: Induction of immature stage VI Xenopus oocyte maturation assessed as spontaneous maturation measured as germinal vesicle (nuclear) breakdown at 100 uM after overnight incubation; format: functional, cell-based
Procedure, shortened: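 Isolated Xenopus oocytes (20 per well) incubated overnight with compound in DMSO at 100 μM final, no progesterone. The next morning, GVBD is scored as a white spot at the animal pole. Rate is expressed relative to DMSO controls, where 2.0 means spontaneous maturation.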

CCRF-CEM = test: Anticancer activity against human CCRF-CEM cells assessed as growth inhibition at 10^-5 M; format: functional; settings: read-out: GI
Procedure, shortened: (§1)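 NCI-60 human tumour cell line panel screened at a single concentration of 10^-5 M; value is percent growth inhibition relative to untreated growth.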

[1] = Anticancer activity against human BT549 cells assessed as growth inhibition at 10^-5 M; format: functional; settings: BT-549, read-out: GI; procedure, shortened: as §1

C[C@@]12CC/C=C(/CO)CC[C@@H]3/C(=C\c4ccccc4Br)C(=O)O[C@@H]3[C@@H]1O2
Activity (Oocyte): Active
inhibition of growth at 10 µM (CCRF-CEM): 28.5%
inhibition of growth at 10 µM [1]: 24.2%
